Test results taken from publication PMC3583018 (Synapse (New York, N.Y.), 2010).
Values joined by “and” are separate entries in the source; they are usually repeats but may differ in a detail not shown here. Equal entries are not always repeated. Where two headings read alike, the source gives them in different places. Blank lines part the entries; values can stand above or below the compound they belong to.

How the values were obtained:
D3 receptors [1] = target: D3 receptors (Rattus norvegicus, UniProt P19020); experiment: Scatchard analysis of autoradiography binding to rat brain sections; set-up: species or system Sprague-Dawley rat
D2 plus D3 receptors [2] = type: binding, rhesus monkey; conditions: n = 8; for B1 apparent receptor binding density: 4 nM radioligand; for B2 apparent receptor binding density: 10 nM radioligand
Summary of the method: (§1)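 Brains from male rhesus monkey (5 kg, 6 years) and male Sprague-Dawley rats (~500 g, 5 months) were flash frozen, and 20 μm coronal sections were cut. Sections were incubated 30 min with 4 nM tritiated test radioligand or 10 nM [3H]raclopride, ±1 μM S(−)-eticlopride for nonspecific binding. Sections were rinsed five times in ice-cold buffer, then imaged 24 h on a gaseous beta imager and calibrated against tritium standards. Reported as mean ± S.E.M (monkey n = 8, rat n = 30).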

D2 plus D3 receptors [3] = type: binding, Sprague-Dawley rat; conditions: rat striatum, n = 30
Summary of the method: as §1

D2 receptors [4] = experiment: Fractional receptor occupancy from saturation binding isotherm; conditions: monkey striatum; for receptors labeled: derived from saturation binding isotherm
Summary of the method: (§2)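 Calculated rather than measured: the fraction of D2 or D3 receptors occupied in monkey striatum comes from B/Bmax = L/(L+Kd). L is 4 nM for the tritiated test radioligand or 10 nM for tritiated raclopride. Kd values are from saturation binding to cloned human D2L/D3 receptors expressed in HEK cells. The test radioligand Kd values were taken from earlier work.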

D3 receptors [5] = experiment: as above; conditions: monkey striatum; for receptors labeled: derived from saturation binding isotherm
Summary of the method: as §2

D2 receptors [6] = experiment: Fractional receptor occupancy from saturation binding isotherm; conditions: rat striatum; for receptors labeled: derived from saturation binding isotherm
Summary of the method: (§3)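 Computed occupancy fractions for rat striatum D2 or D3 receptors use the mass-action isotherm B/Bmax = L/(L+Kd). L is 4 nM for the tritiated test radioligand and 10 nM for tritiated raclopride. Kd values come from saturation binding to rat D2L/D3 receptors expressed in Sf9 cell membranes. The test radioligand Kd was taken from earlier work.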

D3 receptors [7] = experiment: as above; conditions: rat striatum; for receptors labeled: derived from saturation binding isotherm
Summary of the method: as §3

human hD2L receptors = human hD2L receptors (Homo sapiens, UniProt P14416); conditions: hD2L in HEK cells, saturation binding, mean ± S.E.M n = 3; ref Xu et al. (2009); cited from earlier work
human hD3 receptors [8] = target: T1, human hD3 receptors (Homo sapiens, UniProt P35462); conditions: cited from earlier work
rat rD2L receptors = rat rD2L receptors (Rattus norvegicus, UniProt P61169); conditions: rD2L in Sf9 cells, saturation binding, mean ± S.E.M n = 3; ref Xu et al. (2009); cited from earlier work
rat rD3 receptors [9] = target: T2, rat rD3 receptors (Rattus norvegicus, UniProt P19020); conditions: cited from earlier work
human hD3 receptors [10] = target: T1, human hD3 receptors; experiment: Saturation; conditions: hD3 in HEK cells, saturation binding, mean ± S.E.M n = 3
rat rD3 receptors [11] = target: T2, rat rD3 receptors; experiment: Saturation; conditions: rD3 in Sf9 cells, saturation binding, mean ± S.E.M n = 3
[12] = 4 nM, from Eq. 2 with Kd of Table I
[13] = 10 nM, from Eq. 2 with Kd of Table I

T2 sequence (P19020 whole entry): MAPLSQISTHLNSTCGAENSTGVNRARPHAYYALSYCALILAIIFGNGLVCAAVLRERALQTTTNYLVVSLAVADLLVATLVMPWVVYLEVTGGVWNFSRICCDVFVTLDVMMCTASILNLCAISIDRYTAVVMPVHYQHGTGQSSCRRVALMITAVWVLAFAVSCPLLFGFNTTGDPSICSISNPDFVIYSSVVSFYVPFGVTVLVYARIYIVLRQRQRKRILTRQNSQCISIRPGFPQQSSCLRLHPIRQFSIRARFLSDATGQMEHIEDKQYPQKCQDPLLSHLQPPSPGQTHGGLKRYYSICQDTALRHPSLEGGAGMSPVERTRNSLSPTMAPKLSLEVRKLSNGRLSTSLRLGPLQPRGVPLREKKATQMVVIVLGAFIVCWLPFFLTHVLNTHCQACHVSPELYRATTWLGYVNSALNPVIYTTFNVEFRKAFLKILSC
T1 sequence (P35462 whole entry): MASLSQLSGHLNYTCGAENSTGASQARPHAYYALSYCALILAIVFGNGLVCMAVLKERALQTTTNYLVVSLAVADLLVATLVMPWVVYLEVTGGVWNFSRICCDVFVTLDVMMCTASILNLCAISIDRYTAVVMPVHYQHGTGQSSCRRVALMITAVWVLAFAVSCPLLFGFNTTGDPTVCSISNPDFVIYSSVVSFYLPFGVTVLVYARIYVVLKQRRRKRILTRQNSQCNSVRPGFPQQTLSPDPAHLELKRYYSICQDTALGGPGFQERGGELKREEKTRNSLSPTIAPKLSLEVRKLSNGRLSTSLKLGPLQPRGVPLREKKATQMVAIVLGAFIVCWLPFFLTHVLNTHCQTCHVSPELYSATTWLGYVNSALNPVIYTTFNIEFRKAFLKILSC
Sequence of D3 receptors (Rattus norvegicus, UniProt P19020) (P19020 whole entry): as the sequence (P19020 whole entry) above
Sequence of human hD2L receptors (P14416 whole entry): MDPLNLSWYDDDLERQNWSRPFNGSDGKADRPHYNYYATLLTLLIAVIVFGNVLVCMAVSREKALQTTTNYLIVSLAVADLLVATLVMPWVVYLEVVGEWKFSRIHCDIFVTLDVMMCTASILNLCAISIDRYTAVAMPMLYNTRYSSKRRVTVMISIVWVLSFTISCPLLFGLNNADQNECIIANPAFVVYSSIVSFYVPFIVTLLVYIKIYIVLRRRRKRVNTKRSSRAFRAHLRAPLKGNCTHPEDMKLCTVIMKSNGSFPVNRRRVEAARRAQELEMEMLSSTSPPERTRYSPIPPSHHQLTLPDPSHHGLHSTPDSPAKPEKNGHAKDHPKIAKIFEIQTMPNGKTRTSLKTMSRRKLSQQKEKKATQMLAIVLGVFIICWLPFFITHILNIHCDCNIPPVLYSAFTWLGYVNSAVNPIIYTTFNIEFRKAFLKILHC
Sequence of rat rD2L receptors (P61169 whole entry): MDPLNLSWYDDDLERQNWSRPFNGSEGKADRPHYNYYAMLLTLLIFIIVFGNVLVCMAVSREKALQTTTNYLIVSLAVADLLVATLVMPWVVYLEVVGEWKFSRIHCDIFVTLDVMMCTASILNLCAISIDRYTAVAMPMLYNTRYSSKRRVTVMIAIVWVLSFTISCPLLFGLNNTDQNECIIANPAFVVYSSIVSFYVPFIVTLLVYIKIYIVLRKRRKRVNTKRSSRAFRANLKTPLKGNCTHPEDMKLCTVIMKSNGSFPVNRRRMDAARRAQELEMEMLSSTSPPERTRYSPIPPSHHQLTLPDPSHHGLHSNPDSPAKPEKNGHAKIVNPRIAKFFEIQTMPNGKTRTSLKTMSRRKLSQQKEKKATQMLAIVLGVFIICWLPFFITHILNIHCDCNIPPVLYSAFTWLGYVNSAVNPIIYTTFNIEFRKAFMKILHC

Kd (D3 receptors [1]): 3.4 nM | receptors labeled (D2 receptors [4]; 4 nM): 5% | a1, receptor occupancy fraction (D2 receptors [4]; [12]): 0.05 | receptors labeled (D3 receptors [5]; 4 nM): 78% | b1, receptor occupancy fraction (D3 receptors [5]; [12]): 0.78 | receptors labeled (D2 receptors [6]; 4 nM): 2% | a1, receptor occupancy fraction (D2 receptors [6]; [12]): 0.02 | receptors labeled (D3 receptors [7]; 4 nM): 50% | b1, receptor occupancy fraction (D3 receptors [7]; [12]): 0.5
SMILES: COc1ccccc1N1CCN(CCCCNC(=O)c2ccc(N(C)C)cc2)CC1 [[^3H]WC-10, 4-(dimethylamino)-N-(4-(4-(2-methoxyphenyl)piperazin-1-yl)butyl)benzamide]
B1 apparent receptor binding density (D2 plus D3 receptors [2]; rhesus anterior caudate): 125 fmol/mg tissue and 125 ± 3 fmol/mg tissue | B1 apparent receptor binding density (D2 plus D3 receptors [2]; rhesus putamen): 141 fmol/mg tissue and 141 ± 4 fmol/mg tissue | B1 apparent receptor binding density (D2 plus D3 receptors [3]; 4 nM radioligand): 38 fmol/mg tissue and 38 ± 2 fmol/mg tissue | Kd (human hD2L receptors): 76 ± 4 nM | Kd (human hD3 receptors [8]; hD3 in HEK cells, saturation binding, mean ± S.E.M n = 3, ref Xu et al. (2009)): 1.2 nM and 1.16 nM | D2L/D3 (Kd ratio) (human hD3 receptors [8]; human receptors in HEK cells, ref Xu et al. (2009)): 65.5 | fold higher affinity to human HEK D3 than to HEK D2L receptors (human hD3 receptors [8]; ref Xu et al., 2009): 66 fold | Kd (rat rD2L receptors): 158 ± 8.3 nM | Kd (rat rD3 receptors [9]; rD3 in Sf9 cells, saturation binding, mean ± S.E.M n = 3, ref Xu et al. (2009)): 3.9 nM and 3.94 nM | D2L/D3 (Kd ratio) (rat rD3 receptors [9]; rat receptors in Sf9 cells, ref Xu et al. (2009)): 40.1 | fold higher affinity to rat Sf9 rD3 than to rat Sf9 rD2L receptors (rat rD3 receptors [9]; ref Xu et al., 2009): 40 fold | fold lower affinity to rat Sf9 rD3 than to human HEK D3 receptors (rat rD3 receptors [9]; ref Xu et al., 2009): 3 fold

SMILES: CCN1CCC[C@H]1CNC(=O)c1c(O)c(Cl)cc(Cl)c1OC (racemic) [[^3H]raclopride, reference compound]
Kd (human hD3 receptors [10]): 18 ± 1 nM | Kd (rat rD3 receptors [11]): 17.1 ± 1.7 nM | B2 apparent receptor binding density (D2 plus D3 receptors [2]; rhesus caudate): 318 fmol/mg tissue and 318 ± 17 fmol/mg tissue | B2 apparent receptor binding density (D2 plus D3 receptors [2]; rhesus putamen): 345 fmol/mg tissue and 345 ± 23 fmol/mg tissue | B2 apparent receptor binding density (D2 plus D3 receptors [3]; 10 nM radioligand): 145 fmol/mg tissue and 145 ± 4 fmol/mg tissue | receptors labeled (D2 receptors [4]; 10 nM): 86% | a2, receptor occupancy fraction (D2 receptors [4]; [13]): 0.86 | receptors labeled (D3 receptors [5]; 10 nM): 36% | b2, receptor occupancy fraction (D3 receptors [5]; [13]): 0.36 | receptors labeled (D2 receptors [6]; 10 nM): 60% | a2, receptor occupancy fraction (D2 receptors [6]; [13]): 0.6 | receptors labeled (D3 receptors [7]; 10 nM): 37% | b2, receptor occupancy fraction (D3 receptors [7]; [13]): 0.37
